According to article PMC3256319 (Investigational New Drugs, 2010):
“And” between values parts separate entries of the source, which are not always exact repeats. Equal values may be shown once.

Assays:
[1] = cited from earlier work
[2] = assay type: in vivo, human healthy volunteers
[3] = concurrent administration of phenytoin, one patient; cited from earlier work
[4] = ketoconazole 400 mg; based on IC50 in human liver microsomal preparations
[5] = test system: tumor growth; settings: pre-clinical tumor growth inhibition studies; cited from earlier work
[6] = Blood pressure change from baseline in crossover study; assay type: in vivo, human healthy volunteers
How it was run: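 Randomized two-way crossover in healthy volunteers with placebo on day –1 and a 14-day washout. In one arm, a single oral 5-mg dose was given on day 1 after an overnight fast of at least 8 h. In the other, oral ketoconazole 400 mg/day was given on days 1–7, with the 5-mg dose given alongside it on day 4. BP was measured before blood sampling at PK timepoints and at 10 h post-dose, expressed as time-matched change from baseline. Analysis required at least one baseline and one post-baseline reading.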

[7] = Safety and tolerability; assay type: in vivo, human healthy volunteers
How it was run: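 Healthy volunteers in a randomized crossover separated by a 14-day washout. Treatments were a single fasted oral 5-mg dose on day 1, or ketoconazole 400 mg/day on days 1–7 with the 5-mg dose on day 4. Safety was monitored through adverse events, vital signs, ECGs, laboratory tests and physical examinations. AEs were graded by NCI CTCAE v3.0. All subjects receiving at least one dose of any study medication were included.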

[8] = Intrinsic clearance converted from in vivo systemic clearance; parameters: species or system human healthy volunteers
[9] = test system: axitinib metabolism in human liver microsomes; assay type: in vitro ADME; settings: probe axitinib
[10] = in the presence of ketoconazole
[11] = axitinib in combination with ketoconazole

CNC(=O)c1ccccc1Sc1ccc2c(/C=C/c3ccccn3)n[nH]c2c1 [Axitinib]
average axitinib plasma concentration in clinical trials ([1]; after dosing 5 mg twice daily): 0.19 ± 0.12 nmol/L | effective plasma terminal half-life [1]: 2 to 5 h | oral absolute bioavailability [1]: approximately 58% | time of peak plasma concentrations after dosing ([1]; oral, fed state): 1 to 4 h | pre-dose axitinib plasma concentration ([2]; all pre-dose samples, below lower limit of quantification): < 0.100 ng/mL | half-life ([2]; human, plasma, oral, 5 mg): 9.44 h | fold increase in axitinib geometric mean AUC0–∞ observed clinically [2, 10]: 2.06 fold and ~ 2 fold | fold increase in axitinib geometric mean Cmax observed clinically [2, 10]: 1.50 fold and ~ 1.5 fold | fold reduction of axitinib AUC0–24 [3]: approximately 10 fold | fold reduction of axitinib Cmax [3]: approximately 10 fold | predicted fold increase in axitinib geometric mean AUC0–∞ [4]: 1.8 fold | predicted fold increase in axitinib geometric mean Cmax [4]: 1.5 fold | effective axitinib concentration [5]: 0.28 to 0.85 nmol/L | mean time-matched changes from baseline in BP [6, 11]: minimal | mean time-matched changes from baseline in BP ([6]; axitinib treatment alone): minimal | tolerability ([7]; axitinib alone, single 5-mg dose): well tolerated | tolerability [7, 11]: well tolerated | clearance attributed to non-metabolic pathways, share ([8]; remaining clearance): 20% | contribution of CYP3A to total CLint ([8]; sensitivity analyses): 50% | contribution of glucuronidation to total CLint ([8]; sensitivity analyses): 30%

CC(=O)N1CCN(c2ccc(OCC3COC(Cn4ccnc4)(c4ccc(Cl)cc4Cl)O3)cc2)CC1 (stereo not drawn) [Ketoconazole, ketoconazole]
IC50 [9]: 400 nM
